The source made the active and inactive calls. The rule behind the calls is not given here.
Tests used:
HCT-116 [1] = assay: Growth inhibition of human HCT116 cells after 48 hrs by SRB assay; type: functional; settings: HCT-116, 48 h
[2] = molecular target: Histone deacetylase 2 (Homo sapiens) (UniProt Q92769); assay: Inhibition of His-tagged recombinant full length human HDAC2 expressed in baculovirus infected insect cells at 0.1 to 100 uM using Fluor-de-Lys-SIRT1 as substrate after 15 mins by fluorescence assay
Sequence of Histone deacetylase 2 (Homo sapiens) (Q92769 whole entry): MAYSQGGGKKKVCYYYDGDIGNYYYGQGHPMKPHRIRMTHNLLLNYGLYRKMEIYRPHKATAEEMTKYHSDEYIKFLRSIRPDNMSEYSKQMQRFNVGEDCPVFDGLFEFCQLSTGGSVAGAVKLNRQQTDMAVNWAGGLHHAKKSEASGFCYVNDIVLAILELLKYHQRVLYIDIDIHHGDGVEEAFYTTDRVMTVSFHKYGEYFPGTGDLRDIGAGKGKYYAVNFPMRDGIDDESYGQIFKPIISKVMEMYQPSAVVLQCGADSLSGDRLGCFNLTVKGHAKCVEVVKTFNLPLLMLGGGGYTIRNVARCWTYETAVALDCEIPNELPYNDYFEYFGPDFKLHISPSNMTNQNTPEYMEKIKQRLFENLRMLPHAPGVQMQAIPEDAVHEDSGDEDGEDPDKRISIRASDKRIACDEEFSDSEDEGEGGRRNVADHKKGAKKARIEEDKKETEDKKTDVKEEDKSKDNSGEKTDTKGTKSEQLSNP

TK-10 = assay: Growth inhibition of human TK10 cells after 48 hrs by SRB assay; type: functional; settings: TK-10, 48 h
U-373MG ATCC [3] = assay: Cell cycle arrest in human U373 cells assessed as accumulation at G1 phase at IC50 after 24 to 48 hrs by propidium iodide staining-based flow cytometry; type: functional
In short: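 Cells were exposed to compound at the IC50 for each line from the 72 h MTT assay, or to a reference HDAC inhibitor at 2 μM. Cell cycle distribution was analyzed after 24 and 48 h. Results are mean ± SD of three independent experiments, with p values against control cells.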

HCC 2998 = assay: Growth inhibition of human HCC2998 cells after 48 hrs by SRB assay; type: functional; settings: HCC 2998, 48 h
Hs 683 [4] = assay: Induction of senescence in human Hs683 cells at 5 uM after 6 days by beta-galactosidase assay (reference value: 0.2%); type: functional
In short: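 Cells were kept 6 days in medium containing 5 μM compound or DMSO vehicle, then stained for senescence-associated β-galactosidase activity. Blue-stained cells were counted and expressed as a percentage of total cells counted. Two independent experiments.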

MCF7 = assay: Growth inhibition of human MCF7 cells after 48 hrs by SRB assay; type: functional; settings: MCF7, 48 h
[5] = molecular target: Histone deacetylase 11 (Homo sapiens) (UniProt Q96DB2); assay: Inhibition of N-terminal His-tagged recombinant human HDAC11 expressed in baculovirus infected insect Sf9 cells at 0.1 to 100 uM using Fluor-de-Lys-SIRT1 as substrate after 15 mins by fluorescence assay
Sequence of Histone deacetylase 11 (Homo sapiens) (Q96DB2 whole entry): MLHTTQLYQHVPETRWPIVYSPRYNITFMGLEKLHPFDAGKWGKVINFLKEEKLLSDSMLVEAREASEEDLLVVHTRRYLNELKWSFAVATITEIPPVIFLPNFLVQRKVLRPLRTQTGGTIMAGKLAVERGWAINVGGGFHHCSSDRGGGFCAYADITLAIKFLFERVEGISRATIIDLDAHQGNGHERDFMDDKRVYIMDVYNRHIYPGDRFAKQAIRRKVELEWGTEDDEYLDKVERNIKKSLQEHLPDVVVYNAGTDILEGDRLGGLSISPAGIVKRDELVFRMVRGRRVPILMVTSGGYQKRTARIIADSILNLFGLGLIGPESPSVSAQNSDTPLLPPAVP

T47D = assay: Growth inhibition of human T47D cells after 48 hrs by SRB assay; type: functional
HCT-116 [6] = assay: Antiproliferative activity against p53 knock out human HCT116 cells after 72 hrs by MTT assay; type: functional, cell-based
In short: (§1)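 MTT assay: cells in RPMI 1640 with 10% heat-inactivated FCS at 37 °C and 5% CO2 were seeded 24 h before treatment. They were exposed 72 h to compound at 0.01–100 μM, with DMSO as solvent.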

NCI-H522 = assay: Growth inhibition of human NCI-H522 cells after 48 hrs by SRB assay; type: functional; settings: NCI-H522, 48 h
UACC-257 = assay: Growth inhibition of human UACC257 cells after 48 hrs by SRB assay; type: functional; settings: UACC-257, 48 h
CCRF-CEM = assay: Growth inhibition of human CCRF-CEM cells after 48 hrs by SRB assay; type: functional
OVCAR-8 = assay: Growth inhibition of human OVCAR8 cells after 48 hrs by SRB assay; type: functional; settings: OVCAR-8, 48 h
PC-3 = assay: Growth inhibition of human PC3 cells after 48 hrs by SRB assay; type: functional; settings: PC-3, 48 h
A2780cis = assay: Antiproliferative activity against human A2780cis cells after 72 hrs by MTT assay; type: functional, cell-based; in short: as §1
Hs 683 [7] = assay: Potency index, ratio of sirtinol IC50 to test compound IC50 for human Hs683 cells; type: functional
LOX IMVI = assay: Growth inhibition of human LOXIMVI cells after 48 hrs by SRB assay; type: functional
[8] = molecular target: T1, NAD-dependent protein deacetylase sirtuin-1 (Homo sapiens) (UniProt Q96EB6); assay: Inhibition of SIRT1 in human U373 cells assessed as increase of histone H4 acetylation at 10 to 25 after 8 to 24 hrs by Western blotting method; type: cell-based
T1 sequence (whole entry): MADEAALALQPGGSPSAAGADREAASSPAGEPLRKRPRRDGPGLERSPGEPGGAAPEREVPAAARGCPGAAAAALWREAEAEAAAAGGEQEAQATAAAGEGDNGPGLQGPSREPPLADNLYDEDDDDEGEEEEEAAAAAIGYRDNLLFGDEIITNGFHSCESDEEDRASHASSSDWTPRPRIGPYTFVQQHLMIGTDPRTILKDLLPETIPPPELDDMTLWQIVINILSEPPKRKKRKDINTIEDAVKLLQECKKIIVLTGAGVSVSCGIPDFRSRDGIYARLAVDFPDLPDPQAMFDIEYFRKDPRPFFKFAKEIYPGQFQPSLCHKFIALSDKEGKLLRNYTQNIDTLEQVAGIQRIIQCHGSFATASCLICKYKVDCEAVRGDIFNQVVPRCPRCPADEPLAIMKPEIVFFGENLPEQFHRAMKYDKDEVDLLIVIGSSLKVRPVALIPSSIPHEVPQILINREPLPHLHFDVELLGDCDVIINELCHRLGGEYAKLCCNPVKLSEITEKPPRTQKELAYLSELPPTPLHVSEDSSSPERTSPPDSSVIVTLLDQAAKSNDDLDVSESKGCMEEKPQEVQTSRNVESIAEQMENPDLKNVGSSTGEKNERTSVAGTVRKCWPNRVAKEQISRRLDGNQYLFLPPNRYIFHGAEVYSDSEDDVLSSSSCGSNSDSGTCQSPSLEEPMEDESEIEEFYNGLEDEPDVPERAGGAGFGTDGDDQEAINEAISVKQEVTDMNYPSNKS

UO-31 = assay: Growth inhibition of human UO31 cells after 48 hrs by SRB assay; type: functional; settings: UO-31, 48 h
U-373MG ATCC [9] = assay: Inhibition of spheroid forming capacity of human U373 cells assessed as decrease in surface area of tumor spheroids at 5 to 10 uM treated for 24 hrs measured after 96 hrs by bright field microscopic method; type: functional, cell-based
In short: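 Spheroids formed from 1 × 10^3 cells in 25 μL. Cells were pretreated 24 h with compound then left untreated 96 h, or untreated spheroids were cultured 96 h with compound. Surface measured from bright-field images; volume in voxels from 3D plots after image segmentation. Mean ± SD of three independent experiments.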

[10] = Selectivity index, ratio of IC50 for mouse astrocytes to IC50 for human T98G cells
Hs 683 [11] = assay: Cytostatic activity against human Hs683 cells at 10 uM after 72 hrs by quantitative videomicroscopy relative to control; type: functional
In short: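 Cells were grown in 25 cm2 flasks, and phase-contrast images were recorded every 4 min over 72 h, in triplicate. Global growth is cell count on the last image divided by cell count on the first, at 24, 48 and 72 h. The GGR index is treated GG divided by control GG.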

[12] = Induction of apoptosis in human U373 cells at 10 uM after 72 hrs by TUNEL method relative to control; type: functional, U-373MG ATCC
COLO 205 = assay: Growth inhibition of human COLO205 cells after 48 hrs by SRB assay; type: functional; settings: COLO 205, 48 h
SW1573/2R160 = assay: Antiproliferative activity against human SW1573/2R160 cells overexpressing ABCB1 after 72 hrs by MTT assay; type: functional, cell-based; in short: as §1
SF-268 = assay: Growth inhibition of human SF268 cells after 48 hrs by SRB assay; type: functional; settings: SF-268, 48 h

Compound: CC(C)(C)OC(=O)Nc1ccc2c(c1)C(NC(=O)Nc1cccc(C#N)c1)CC(C)(C)O2 (configuration not stated)
- GI50 (HCT-116 [1]): 1.74 µM
- inhibition [2]: inactive
- GI50 (TK-10): 5.5 µM
- Activity (U-373MG ATCC [3]): Active
- GI50 (HCC 2998): 5.13 µM
- Activity (Hs 683 [4]): 0.5%
- GI50 (MCF7): 2.14 µM
- inhibition [5]: inactive
- GI50 (T47D): 2.69 µM
- Activity (HCT-116 [6]): Active
- GI50 (NCI-H522): 3.24 µM
- GI50 (UACC-257): 0.871 µM
- GI50 (CCRF-CEM): 3.31 µM
- GI50 (OVCAR-8): 3.16 µM
- GI50 (PC-3): 0.759 µM
- Activity (A2780cis): Active
- Ratio IC50 (Hs 683 [7]): 6
- GI50 (LOX IMVI): 1.62 µM
- inhibition [8]: Active
- GI50 (UO-31): 4.27 µM
- inhibition (U-373MG ATCC [9]): Active
- Ratio IC50 [10]: >10
- Activity (Hs 683 [11]): >=50%
- Activity [12]: <10%
- GI50 (COLO 205): 3.55 µM
- Activity (SW1573/2R160): Active
- GI50 (SF-268): 5.01 µM

— ChEMBL document CHEMBL4052637, “Discovery and Characterization of R/S-N-3-Cyanophenyl-N'-(6-tert-butoxycarbonylamino-3,4-dihydro-2,2-dimethyl-2H-1-benzopyran-4-yl)urea, a New Histone Deacetylase Class III Inhibitor Exerting Antiproliferative Activity against Cancer Cell Lines” (J Med Chem, 2017)
